Values joined by “and” are separate entries in the source; they are usually repeats but may differ in a detail not shown here. Equal values may be shown once. Read-outs that look alike come from different tables or passages of the source. Each block holds one molecule with its values, some of them ahead of it.
Tests used:
PSMA = PSMA (Homo sapiens, UniProt Q04609); assay: PSMA inhibition assay; type: biochemical
How it was run: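 LNCaP cell extract as enzyme source, incubated with the inhibitor at various amounts plus 4 μM NAAG for 120 min. Glutamate released was detected with Amplex Red glutamic acid working solution over 60 min, fluorescence ex 530/em 560 nm. […] Triplicate; known PSMA inhibitor as positive control.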

[1] = tested on: PC-3 PIP and PC-3 flu xenografts; settings: SCID mice
[2] = tested on: PSMA+ PC-3 PIP xenografts; settings: cited from earlier work
[3] = Phase II trial, 3 months after treatment; cited from earlier work

PSMA, sequence (Q04609 whole entry): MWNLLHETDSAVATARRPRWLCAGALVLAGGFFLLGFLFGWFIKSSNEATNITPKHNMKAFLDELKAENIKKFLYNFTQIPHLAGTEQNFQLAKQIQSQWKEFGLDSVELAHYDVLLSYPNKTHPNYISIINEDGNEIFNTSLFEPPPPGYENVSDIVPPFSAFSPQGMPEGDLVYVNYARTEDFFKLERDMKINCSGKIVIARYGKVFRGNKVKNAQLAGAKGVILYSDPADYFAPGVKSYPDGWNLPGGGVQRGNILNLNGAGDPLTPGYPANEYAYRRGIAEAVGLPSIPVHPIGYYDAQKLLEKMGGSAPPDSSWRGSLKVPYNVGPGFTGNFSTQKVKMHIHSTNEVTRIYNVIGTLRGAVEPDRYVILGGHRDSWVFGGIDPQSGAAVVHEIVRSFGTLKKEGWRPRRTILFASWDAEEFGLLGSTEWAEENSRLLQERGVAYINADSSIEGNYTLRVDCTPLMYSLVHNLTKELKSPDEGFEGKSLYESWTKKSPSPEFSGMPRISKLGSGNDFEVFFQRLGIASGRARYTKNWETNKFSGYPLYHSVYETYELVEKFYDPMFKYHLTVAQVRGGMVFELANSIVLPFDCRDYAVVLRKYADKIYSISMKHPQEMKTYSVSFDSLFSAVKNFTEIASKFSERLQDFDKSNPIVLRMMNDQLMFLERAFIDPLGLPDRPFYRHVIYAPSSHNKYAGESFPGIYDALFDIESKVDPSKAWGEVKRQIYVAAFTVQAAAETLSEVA

IC50 (PSMA): 0.43 nM
Ki (PSMA): 0.09 nM
SMILES: O=C(O)CC[C@H](NC(=O)N[C@@H](CCC(=O)NCCc1ccc(I)cc1)C(=O)O)C(=O)O [HS-549, (((S)-1-Carboxy-4-((4-iodophenethyl)amino)-4-oxobutyl)carbamoyl)-L-glutamic acid]

SMILES: O=C(O)CC[C@H](NC(=O)N[C@@H](CCC(=O)NCCc1ccc([131I])cc1)C(=O)O)C(=O)O [[^131I]HS-549]
Percent injected dose per gram: Blood ([1]; 1 h): 5.90 ± 1.05 % ID/g
Percent injected dose per gram: Bone ([1]; 1 h): 0.94 ± 0.36 % ID/g
Percent injected dose per gram: Brain ([1]; 1 h): 0.26 ± 0.08 % ID/g
Percent injected dose per gram: Heart ([1]; 1 h): 2.30 ± 0.63 % ID/g
Percent injected dose per gram: Kidneys ([1]; 1 h): 106 ± 18.9 % ID/g
Percent injected dose per gram: Lg. Int. ([1]; 1 h): 0.52 ± 0.12 % ID/g
Percent injected dose per gram: Liver ([1]; 1 h): 21.2± 4.14 % ID/g
Percent injected dose per gram: Lungs ([1]; 1 h): 4.60 ± 1.09 % ID/g
Percent injected dose per gram: Muscle ([1]; 1 h): 0.86 ± 0.26 % ID/g
Percent injected dose per gram: PC-3 PIP ([1]; 1 h): 78.1 ± 19.1 % ID/g
Percent injected dose per gram: PC-3 flu ([1]; 1 h): 2.21 ± 0.53 % ID/g
Percent injected dose per gram: Sm. Int. ([1]; 1 h): 1.98 ± 0.30 % ID/g
Percent injected dose per gram: Spleen ([1]; 1 h): 6.76 ± 3.42 % ID/g
Percent injected dose per gram: Stomach ([1]; 1 h): 0.92 ± 0.20 % ID/g
Percent injected dose per gram: Thyroid ([1]; 1 h): 1.17 ± 0.43 % ID/g
Thyroid uptake ([1]; 1 h): 0.30 ± 0.13 %ID
Tumor-to-blood ratio (PSMA+ PC3 PIP) ([1]; 1 h): 13.3 ± 2.7
Tumor-to-kidney ratio (PSMA+ PC3 PIP) ([1]; 1 h): 0.74 ± 0.15
Liver levels relative to co-administered [211At]HS-549 ([1]; 1 h and 2 h, P < 0.05): 3–6 fold
Percent injected dose per gram: Blood ([1]; 2 h): 2.92 ± 0.32 % ID/g
Percent injected dose per gram: Bone ([1]; 2 h): 0.65 ± 0.25 % ID/g
Percent injected dose per gram: Brain ([1]; 2 h): 0.18 ± 0.02 % ID/g
Percent injected dose per gram: Heart ([1]; 2 h): 1.14 ± 0.18 % ID/g
Percent injected dose per gram: Kidneys ([1]; 2 h): 96.6 ± 39.1 % ID/g
Percent injected dose per gram: Lg. Int. ([1]; 2 h): 1.32 ± 0.25 % ID/g
Percent injected dose per gram: Liver ([1]; 2 h): 26.0 ± 3.09 % ID/g
Percent injected dose per gram: Lungs ([1]; 2 h): 2.73 ± 0.66 % ID/g
Percent injected dose per gram: Muscle ([1]; 2 h): 0.46 ± 0.12 % ID/g
Percent injected dose per gram: PC-3 PIP ([1]; 2 h): 74.7 ± 13.1 % ID/g
Percent injected dose per gram: PC-3 flu ([1]; 2 h): 1.51 ± 0.30 % ID/g
Percent injected dose per gram: Sm. Int. ([1]; 2 h): 2.42 ± 0.40 % ID/g
Percent injected dose per gram: Spleen ([1]; 2 h): 2.71 ± 0.85 % ID/g
Percent injected dose per gram: Stomach ([1]; 2 h): 0.47 ± 0.17 % ID/g
Percent injected dose per gram: Thyroid ([1]; 2 h): 0.69 ± 0.29 % ID/g
Tumor-to-blood ratio (PSMA+ PC3 PIP) ([1]; 2 h): 26 ± 5.3
Tumor-to-kidney ratio (PSMA+ PC3 PIP) ([1]; 2 h): 0.87 ± 0.30
Percent injected dose per gram: Blood ([1]; 21 h): 1.39 ± 0.35 % ID/g
Percent injected dose per gram: Bone ([1]; 21 h): 0.20 ± 0.05 % ID/g
Percent injected dose per gram: Brain ([1]; 21 h): 0.08 ± 0.02 % ID/g
Percent injected dose per gram: Heart ([1]; 21 h): 0.41 ± 0.09 % ID/g
Percent injected dose per gram: Kidneys ([1]; 21 h): 3.13 ± 1.65 % ID/g
Percent injected dose per gram: Lg. Int. ([1]; 21 h): 0.63 ± 0.39 % ID/g
Percent injected dose per gram: Liver ([1]; 21 h): 1.86 ± 0.51 % ID/g
Percent injected dose per gram: Lungs ([1]; 21 h): 0.87 ± 0.27 % ID/g
Percent injected dose per gram: Muscle ([1]; 21 h): 0.16 ± 0.04 % ID/g
Percent injected dose per gram: PC-3 PIP ([1]; 21 h): 22.6 ± 22.1 % ID/g
Percent injected dose per gram: PC-3 flu ([1]; 21 h): 0.44 ± 0.18 % ID/g
Percent injected dose per gram: Sm. Int. ([1]; 21 h): 0.37 ± 0.06 % ID/g
Percent injected dose per gram: Spleen ([1]; 21 h): 0.29 ± 0.12 % ID/g
Percent injected dose per gram: Stomach ([1]; 21 h): 0.14 ± 0.04 % ID/g
Percent injected dose per gram: Thyroid ([1]; 21 h): 0.36 ± 0.05 % ID/g
Thyroid uptake ([1]; 21 h): 0.08 ± 0.01 %ID
Tumor-to-blood ratio (PSMA+ PC3 PIP) ([1]; 21 h): 18 ± 19
Tumor-to-kidney ratio (PSMA+ PC3 PIP) ([1]; 21 h): 6.26 ± 4.04

SMILES: O=C(O)CC[C@H](NC(=O)N[C@@H](CCCCNC(=O)c1ccc([211At])cc1)C(=O)O)C(=O)O [[^211At]DCABzL, (((S)-1-carboxy-5-(4-[^211At]astinatobenzamido)pentyl)carbamoyl)-L-glutamic acid]
Stomach activity level, range over time points ([2]; %ID/organ): 3.8 – 8.2%
Thyroid radioactivity level, range over time points ([2]; %ID/organ): 0.5–1.3%
Peak uptake in subcutaneous PC3 PSMA+ PIP xenografts [2]: > 30 % ID/g

SMILES: O=C(O)CC[C@H](NC(=O)N[C@@H](CCC(=O)NCCc1ccc([211At])cc1)C(=O)O)C(=O)O [[^211At]HS-549]
Percent injected dose per gram: Blood ([1]; 1 h): 5.5 ± 0.8 % ID/g and 5.53 ± 0.84 % ID/g
Percent injected dose per gram: Bone ([1]; 1 h): 1.49 ± 0.40 % ID/g
Percent injected dose per gram: Brain ([1]; 1 h): 0.46 ± 0.09 % ID/g
Percent injected dose per gram: Heart ([1]; 1 h): 4.34 ± 0.96 % ID/g
Percent injected dose per gram: Kidneys ([1]; 1 h): 46.7 ± 8.2 % ID/g
Percent injected dose per gram: Lg. Int. ([1]; 1 h): 1.16 ± 0.20 % ID/g
Percent injected dose per gram: Liver ([1]; 1 h): 7.94 ± 2.15 % ID/g
Percent injected dose per gram: Lungs ([1]; 1 h): 9.77 ± 1.75 % ID/g
Percent injected dose per gram: Muscle ([1]; 1 h): 1.11 ± 0.29 % ID/g
Percent injected dose per gram: PC-3 PIP ([1]; 1 h): 43.2 ± 9.8 % ID/g
Percent injected dose per gram: PC-3 flu ([1]; 1 h): 3.48 ± 0.53 % ID/g
Percent injected dose per gram: Sm. Int. ([1]; 1 h): 5.52 ± 1.57 % ID/g
Percent injected dose per gram: Spleen ([1]; 1 h): 8.79 ± 2.09 % ID/g
Percent injected dose per gram: Stomach ([1]; 1 h): 7.07 ± 2.24 % ID/g
Percent injected dose per gram: Thyroid ([1]; 1 h): 3.24 ± 0.56 % ID/g
Percent injected dose per gram: Blood ([1]; 2 h): 2.8 ± 0.4 % ID/g and 2.87 ± 0.40 % ID/g
Percent injected dose per gram: Brain ([1]; 2 h): 0.39 ± 0.06 % ID/g
Percent injected dose per gram: Heart ([1]; 2 h): 3.36 ± 0.59 % ID/g
Percent injected dose per gram: Kidneys ([1]; 2 h): 40.4 ± 15.5 % ID/g
Percent injected dose per gram: Lg. Int. ([1]; 2 h): 4.59 ± 0.81 % ID/g
Percent injected dose per gram: Liver ([1]; 2 h): 4.65 ±1.28 % ID/g
Percent injected dose per gram: Lungs ([1]; 2 h): 8.24 ± 2.25 % ID/g
Percent injected dose per gram: Muscle ([1]; 2 h): 0.76 ± 0.18 % ID/g
Percent injected dose per gram: PC-3 PIP ([1]; 2 h): 42.0 ± 7.16 % ID/g
Percent injected dose per gram: PC-3 flu ([1]; 2 h): 2.82 ±0.60 % ID/g
Percent injected dose per gram: Sm. Int. ([1]; 2 h): 3.81 ± 1.24 % ID/g
Percent injected dose per gram: Spleen ([1]; 2 h): 6.13 ± 1.59 % ID/g
Percent injected dose per gram: Stomach ([1]; 2 h): 14.3 ± 3.2 % ID/g
Percent injected dose per gram: Thyroid ([1]; 2 h): 4.11 ± 2.00 % ID/g
Percent injected dose per gram: Blood ([1]; 21 h): 0.92 ± 0.15 % ID/g
Percent injected dose per gram: Bone ([1]; 21 h): 0.60 ± 0.17 % ID/g
Percent injected dose per gram: Brain ([1]; 21 h): 0.17 ± 0.03 % ID/g
Percent injected dose per gram: Kidneys ([1]; 21 h): 2.60 ± 0.77 % ID/g
Percent injected dose per gram: Lg. Int. ([1]; 21 h): 0.93 ± 0.41 % ID/g
Percent injected dose per gram: Liver ([1]; 21 h): 0.89 ± 0.13 % ID/g
Percent injected dose per gram: Lungs ([1]; 21 h): 4.3 ± 0.7 % ID/g and 4.26 ± 0.72 % ID/g
Percent injected dose per gram: Muscle ([1]; 21 h): 0.29 ± 0.09 % ID/g
Percent injected dose per gram: PC-3 PIP ([1]; 21 h): 10.6 ± 9.91 % ID/g
Percent injected dose per gram: Sm. Int. ([1]; 21 h): 1.28 ± 0.30 % ID/g
Percent injected dose per gram: Spleen ([1]; 21 h): 2.31 ± 0.67 % ID/g
Percent injected dose per gram: Stomach ([1]; 21 h): 12.6 ± 6.20 % ID/g
Percent injected dose per gram: Thyroid ([1]; 21 h): 3.78 ± 0.63 % ID/g
Stomach activity level, range over time points ([1]; %ID/organ): 3.2 −8.7 %ID
Thyroid radioactivity level, range over time points ([1]; %ID/organ, all time points): 0.8–0.9 %ID

SMILES: O=C([O-])CN1CCN(CC(=O)[O-])CCN(CC(=O)NCC2CCC(C(=O)N[C@@H](Cc3ccc4ccccc4c3)C(=O)NCCCC[C@H](NC(=O)N[C@@H](CCC(=O)O)C(=O)O)C(=O)O)CC2)CCN(CC(=O)[O-])CC1.[177Lu+3] (some centres unmarked) [^177Lu-labeled PSMA-617]
Patients with reductions in tumor volume [3]: about 40%

Reference: article PMC7987787 (Nuclear medicine and biology, 2021)
